Experiments:
Mus musculus [1] = assay: Compound was tested for antitumor activity against the B-16 melanoma in mice at dose of 800(mg/kg)/day intraperitoneally per day; type: functional
In short: (§1)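 B-16 melanoma: young C57BL/6 × DBA/2 F1 male mice, about 20 g, 10 per group, inoculated ip with 5 × 10^6 melanoma cells on day 0. Drug given in 0.9% NaCl ip once daily for 12 days starting day 1. Read-out is %T/C = median survival time of treated/control × 100; weight change averaged between days 1 and 5.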

YT-NU [2] = assay: Compound was tested for growth inhibition of YT-nu cell lines at 0.1 mM concentration; type: functional; details: Homo sapiens
In short: (§2)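 YT-nu (human neuroblastoma) or Don-6 (Chinese hamster fibroblast) cells in McCoy's 5A with 15% FCS, attached 24 h. Washed, then exposed 1 h at 37 °C to drug at 1 or 0.1 mM in Hanks' BSS. Grown 48 h more in medium, trypsinized and Coulter-counted. % growth inhibition relative to parallel drug-free controls.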

Mus musculus [3] = assay: Compound was tested for antitumor activity against the L1210 leukemia in mice at dose of 800(mg/kg)/day intraperitoneally per day; type: functional
In short: as §1, with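 “L1210 leukemia: young” for “B-16 melanoma: young”, “with 1” for “with 5”, “10^6 leukemia” for “10^6 melanoma”, “for 7” for “for 12”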

Mus musculus [4] = assay: Compound was tested for antitumor activity against the L1210 leukemia in mice at dose of 400(mg/kg)/day intraperitoneally per day; type: functional
In short: as §1, with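 “L1210 leukemia: young” for “B-16 melanoma: young”, “with 1” for “with 5”, “10^6 leukemia” for “10^6 melanoma”, “for 7” for “for 12”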

Don [5] = assay: Growth inhibition of Don-6 cell lines at 1.0 mM concentration; type: functional; details: Cricetulus griseus; in short: as §2
Mus musculus [6] = assay: Compound was tested for antitumor activity against the B-16 melanoma in mice at dose of 400(mg/kg)/day intraperitoneally per day; type: functional; in short: as §1
Don [7] = assay: Compound was tested for growth inhibition of Don-6 cell lines at 0.1 mM concentration; type: functional; details: Cricetulus griseus; in short: as §2
YT-NU [8] = assay: Growth inhibition of YT-nu cell lines at 1.0 mM concentration; type: functional; details: Homo sapiens; in short: as §2
Mus musculus [9] = assay: Compound was tested for antitumor activity against the L1210 leukemia in mice at dose of 500(mg/kg)/day intraperitoneally per day; type: functional
In short: as §1, with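 “L1210 leukemia: young” for “B-16 melanoma: young”, “with 1” for “with 5”, “10^6 leukemia” for “10^6 melanoma”, “for 7” for “for 12”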

Mus musculus [10] = assay: Compound was tested for antitumor activity against the B-16 melanoma in mice at dose of 100(mg/kg)/day intraperitoneally per day; type: functional; in short: as §1
Mus musculus [11] = assay: Compound was tested for antitumor activity against the B-16 melanoma in mice at dose of 500(mg/kg)/day intraperitoneally per day; type: functional; in short: as §1
Mus musculus [12] = assay: Compound was tested for antitumor activity against the B-16 melanoma in mice at dose of 300(mg/kg)/day intraperitoneally per day; type: functional; in short: as §1
Mus musculus [13] = assay: Compound was tested for antitumor activity against the L1210 leukemia in mice at dose of 300(mg/kg)/day intraperitoneally per day; type: functional
In short: as §1, with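 “L1210 leukemia: young” for “B-16 melanoma: young”, “with 1” for “with 5”, “10^6 leukemia” for “10^6 melanoma”, “for 7” for “for 12”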

Mus musculus [14] = assay: Compound was tested for antitumor activity against the L1210 leukemia in mice at dose of 100(mg/kg)/day intraperitoneally per day; type: functional
In short: (§3)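 Male C57BL/6 × DBA/2 F1 mice, about 20 g, 10 per group, inoculated ip with 1 × 10^6 L1210 cells on day 0. From day 1, drug in 0.9% NaCl given ip once daily for 7 days. Weight change recorded between days 1 and 5. Activity expressed as %T/C = median survival time of treated over control × 100.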

Mus musculus [15] = assay: Compound was tested for antitumor activity against the L1210 leukemia in mice at dose of 250 mg/kg intraperitoneally per day; type: functional; details: route intraperitoneal
In short: as §1, with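 “L1210 leukemia: young” for “B-16 melanoma: young”, “with 1” for “with 5”, “10^6 leukemia” for “10^6 melanoma”, “for 7” for “for 12”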

[16] = system: YT-nu neuroblastoma (Homo sapiens); assay: Compound was tested for growth inhibition of YT-nu cell lines at 0.1 mM concentration
[17] = system: Don-6 fibroblast (Cricetulus griseus); assay: Compound was tested for growth inhibition of Don-6 cell lines at 0.1 mM concentration
Mus musculus [18] = assay: Compound was tested for antitumor activity against the L1210 leukemia in mice at dose of 150(mg/kg)/day intraperitoneally per day; type: functional; in short: as §3
Mus musculus [19] = assay: Compound was tested for antitumor activity against the L1210 leukemia in mice at dose of 500 mg/kg intraperitoneally per day; type: functional; details: route intraperitoneal
In short: as §1, with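 “L1210 leukemia: young” for “B-16 melanoma: young”, “with 1” for “with 5”, “10^6 leukemia” for “10^6 melanoma”, “for 7” for “for 12”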

Mus musculus [20] = assay: Compound was tested for antitumor activity against the B-16 melanoma in mice at dose of 1000 mg/kg/day intraperitoneally per day; type: functional; details: route intraperitoneal
Mus musculus [21] = assay: Compound was tested for antitumor activity against the L1210 leukemia in mice at dose of 1000 mg/kg/day intraperitoneally per day; type: functional; details: route intraperitoneal

## Cc1cc(O)c(O)c(SCC(N)C(=O)O)c1 (centres undefined)
Mus musculus [1]
  T/C: 126%
  Weight change: -0.4 g
YT-NU [2]
  inhibition at 100 µM: 44%
Mus musculus [3]
  T/C: 143%
  Weight change: 0.5 g
Mus musculus [4]
  T/C: 143%
  Weight change: 1.6 g
Don [5]
  inhibition at 1000 µM: 82%
Mus musculus [6]
  T/C: 100%
  Weight change: 0.7 g
Don [7]
  inhibition at 100 µM: 25%
YT-NU [8]
  inhibition at 1000 µM: 84%

## NC(CSc1cc(O)c(O)cc1CC(N)C(=O)O)C(=O)O (centres undefined)
Don [5]
  inhibition at 1000 µM: 41%
YT-NU [8]
  inhibition at 1000 µM: 61%

## NC(CSc1ccc(O)c(O)c1)C(=O)O (centres undefined)
Mus musculus [9]
  T/C: 150%
  Weight change: -1 g
Mus musculus [10]
  T/C: 109%
  Weight change: 1.8 g
YT-NU [2]
  inhibition at 100 µM: 71%
Mus musculus [11]
  T/C: 95%
  Weight change: -1.5 g
Mus musculus [12]
  T/C: 114%
  Weight change: -1.3 g
Mus musculus [13]
  T/C: 138%
  Weight change: 0.5 g
Don [5]
  inhibition at 1000 µM: 81%
Mus musculus [14]
  T/C: 113%
  Weight change: 1.4 g
Don [7]
  inhibition at 100 µM: 69%
YT-NU [8]
  inhibition at 1000 µM: 76%

## NC(CSc1ccc(O)cc1)C(=O)O (centres undefined)
Don [5]
  inhibition at 1000 µM: 5%
Mus musculus [15]
  T/C: 100%
  Weight change: 3 g
YT-NU [8]
  inhibition at 1000 µM: 36%

## Cl.Cl.NCCSc1cc(CCN)cc(O)c1O
Don [5]
  inhibition at 1000 µM: 83%
[16]
  inhibition at 100 µM: 48%
Mus musculus [14]
  T/C: 100%
  Weight change: 1.1 g
[17]
  inhibition at 100 µM: 73%
YT-NU [8]
  inhibition at 1000 µM: 65%
Mus musculus [18]
  T/C: 88%
  Weight change: -2.1 g

## NC(CSc1cc(CC(N)C(=O)O)ccc1O)C(=O)O (centres undefined)
Don [5]
  inhibition at 1000 µM: 5%
YT-NU [8]
  inhibition at 1000 µM: 7%

## NC(CSc1nc(CC(N)C(=O)O)c[nH]1)C(=O)O (centres undefined)
Don [5]
  inhibition at 1000 µM: 0%
YT-NU [8]
  inhibition at 1000 µM: 7%

## NC(CSc1ccccc1O)C(=O)O (centres undefined)
Don [5]
  inhibition at 1000 µM: 5%
YT-NU [8]
  inhibition at 1000 µM: 51%

## NC(CSc1cc(CC(N)C(=O)O)c(SCC(N)C(=O)O)c(O)c1O)C(=O)O (centres undefined)
Don [5]
  inhibition at 1000 µM: 44%
YT-NU [8]
  inhibition at 1000 µM: 56%

## NCCc1ccc(O)c(O)c1 [DOPAMINE]
Don [5]
  inhibition at 1000 µM: 30%
YT-NU [8]
  inhibition at 1000 µM: 40%

## N[C@@H](Cc1ccc(O)c(O)c1)C(=O)O [LEVODOPA]
Don [5]
  inhibition at 1000 µM: 6%
YT-NU [8]
  inhibition at 1000 µM: 24%

## NC(CSc1c(CC(N)C(=O)O)ccc(O)c1O)C(=O)O (centres undefined)
Don [5]
  inhibition at 1000 µM: 0%
YT-NU [8]
  inhibition at 1000 µM: 35%

## NC(CSc1ccc(SCC(N)C(=O)O)c(O)c1O)C(=O)O (centres undefined)
Don [5]
  inhibition at 1000 µM: 30%
YT-NU [8]
  inhibition at 1000 µM: 40%

## Cc1ccc(O)c(O)c1
Don [5]
  inhibition at 1000 µM: 76%
[16]
  inhibition at 100 µM: 48%
[17]
  inhibition at 100 µM: 33%
YT-NU [8]
  inhibition at 1000 µM: 93%

## NC(CSc1cccc(O)c1O)C(=O)O (centres undefined)
Don [5]
  inhibition at 1000 µM: 32%
YT-NU [8]
  inhibition at 1000 µM: 20%

## NC(CSc1cc(CC(N)C(=O)O)cc(O)c1O)C(=O)O (centres undefined)
Mus musculus [9]
  T/C: 131%
Mus musculus [19]
  Weight change: 1.7 g
Mus musculus [11]
  T/C: 108%
  Weight change: 2.6 g
Mus musculus [20]
  T/C: 127%
  Weight change: 2.1 g
Don [5]
  inhibition at 1000 µM: 11%
Mus musculus [21]
  T/C: 150%
  Weight change: 1.7 g
YT-NU [8]
  inhibition at 1000 µM: 59%

From ChEMBL document CHEMBL1121845, “Synthesis and antitumor activity of cysteinyl-3,4-dihydroxyphenylalanines and related compounds” (1981)
